EBV gp42 block = inhibitors of Epstein-Barr virus glycoprotein 42; Q1HVG2; Fluorescence polarization binding assay, mP read-out; inhibition, % (tested at 21.74 µM); actives 0.42% (n = 220,000); AID 1085; in the data active = inhibition above about 50%
eIF4E 4G PPI = blocks eIF4E binding to eIF4G | P63073+Q04637 | TR-FRET eIF4E-eIF4GI(517-606) binding, 2 h | inhibition, % at 21.7 µM | actives 0.37% (n = 220,000) | AID 782;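 also: 0% = full FRET control wells and 100% = background wells lacking eIF4GI fragment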
RBBP9 inh = inhibitors of human serine hydrolase RBBP9. O75884. recombinant RBBP9, FP-Rh probe fluorescence polarization. inhibition, % at 7.94 µM. actives 0.2% (n = 220,000). AID 1515;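 active = inhibition above the campaign mean of all tested compounds plus 3 SD, cut at about 14% in these data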;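 also: plate controls were DMSO wells with RBBP9 for no effect and wells lacking RBBP9 protein for full effect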
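System: RBBP9 protein / Quantity: 2.5 µM RBBP9 dispensing solution, before mixing / Also added: Serine-hydrolase probe FP-Rh, 375 nM pre-mixing / Dosing: 7.94 µM single dose, 0.794% DMSO / Timing: enzyme-compound preincubation 30 min, then probe labeling 45 min, 25 °C / Signal: FP readout at 525/598 nm / Controls: DMSO-treated enzyme wells and wells lacking RBBP9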
WT yeast gro inh = growth inhibition of WT yeast, mitochondrial fusion screen; mitochondrial fusion phenotypic screen, WT strain; inhibition, % at 10 µM; actives 2.1% (n = 190,000); in the data active = inhibition above about 58%; tested in S. cerevisiae
14-3-3 Bad inh = disrupts binding of bovine 14-3-3 zeta to phospho-Bad peptide | inhibition, % at 21.7 µM | P63103 | actives 0.71% (n = 220,000) | TR-FRET 14-3-3zeta/Dy647-pBad peptide displacement, 1 h | AID 781;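 active = inhibition above about 70%, limit read from the data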;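 also: 0% = full 14-3-3 plus peptide FRET controls and 100% = background without 14-3-3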
p47phox inh = inhibitors of human p47phox binding | P14598 | p47phox/p22phox peptide binding, fluorescence polarization, 2 h | inhibition, % at 24.7 µM | actives 0.53% (n = 220,000);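 also: 0% = p47phox with labelled peptide and 100% = labelled peptide alone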
Target sequence (P14598 whole entry, looked up): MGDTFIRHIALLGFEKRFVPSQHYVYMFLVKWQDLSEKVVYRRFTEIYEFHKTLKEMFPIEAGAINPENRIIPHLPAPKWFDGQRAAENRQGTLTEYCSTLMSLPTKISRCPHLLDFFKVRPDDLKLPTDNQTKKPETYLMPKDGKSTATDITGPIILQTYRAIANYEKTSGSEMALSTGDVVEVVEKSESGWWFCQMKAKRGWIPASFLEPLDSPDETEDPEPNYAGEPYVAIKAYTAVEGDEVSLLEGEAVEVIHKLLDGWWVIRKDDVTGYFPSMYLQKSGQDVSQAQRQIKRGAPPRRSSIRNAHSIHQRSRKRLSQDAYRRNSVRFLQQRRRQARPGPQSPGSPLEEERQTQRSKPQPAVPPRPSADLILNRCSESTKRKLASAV
Starred values were filed as active, the others as inactive; . = no result shown. This is a sample that favours compounds with a hit; in the whole collection about 3.7% have one here.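 The calls were made as follows, unless noted: active = inhibition above about 30% (limit read from the data); inactive = the rest.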

SMILES	EBV gp42 block	eIF4E 4G PPI	RBBP9 inh	WT yeast gro inh	14-3-3 Bad inh	p47phox inh
CSc1ccccc1NC(=O)CSc1nncs1	-20	-1	1	-23	-6	-5
CC(CN1CCN(Cc2ccccc2)CC1)OC(=O)c1ccco1 (configuration not stated)	-9	-8	0	.	1	1
COc1ccc(N(C(=O)c2ccco2)S(=O)(=O)c2cc(Cl)c(Cl)cc2Cl)cc1	-4	3	-4	59*	12	3
CC(C(=O)NCC1CCCCC1)N1CCN(S(=O)(=O)c2ccccc2F)CC1 (configuration not stated)	-10	-1	1	1	-19	-1
CSc1nnc(-c2cc3c(-c4ccccc4)nn(C)c3s2)n1C	-16	8	-10	-18	89*	-2
COc1ccc(OC)c(NC(=O)c2ccno2)c1	-7	2	3	-1	0	-22
CCC1CCCCN1C(=O)c1cc(-c2ccc(Cl)c(Cl)c2)on1 (configuration not stated)	-25	-2	-15	74*	17	4
CCOC(=O)c1ccc(-c2ccc(/C=N/NC(=O)CN(c3cccc(C)c3)S(C)(=O)=O)o2)cc1	-25	2	5	-1	15	31*
CC1CC(=O)c2c(cc3c(-c4c(O)cc(O)c5c(O)c6c(cc45)OC(C)CC6=O)c(O)cc(O)c3c2O)O1 (configuration not stated)	4	27	26*	25	6	7
COc1cc(CC2COC(=O)C2(O)Cc2ccc(O)c(OC)c2)ccc1O (configuration not stated)	-6	-18	.	.	0	6
O=C(CSCCOc1ccccc1)NCc1ccncc1	-17	-1	-7	.	-4	-3
NNc1nc(-c2ccccc2)cc(-c2ccccc2)n1	-11	0	-13	70*	-13	-9
CC1CCc2c(sc(NC(=O)COC(=O)c3ccc(O)cc3)c2C#N)C1 (configuration not stated)	-2	-4	-8	97*	20	-38
CC(=O)c1ccc(Nc2c3c(nc4ccccc24)CCCC3)cc1	86*	3	4	.	-2	-5
COc1ccc(OC)c(C2C3CN(C(C)C)CC=C3C(C#N)=C(N)C2(C#N)C#N)c1 (configuration not stated)	49	-2	-6	21	1	-14
CCn1c2ccccc2c2nnc(SCc3ccccc3)nc21	4	9	-1	58*	9	-16
Cn1cc(/C=C(\C#N)C(=O)Nc2cccc([N+](=O)[O-])c2)c2ccccc21	5	11	-8	2	69	37*
Cc1cc([N+](=O)[O-])cc2c1NC(=O)C2(O)N1CCOCC1 (configuration not stated)	13	2	5	-20	-13	-5
CCCN(CCC)S(=O)(=O)c1cccc(C(=O)Nc2ccc3c(c2)OCO3)c1	-22	0	-4	27	4	165*
CCc1ccc(OCC2c3cc(OC)c(OC)cc3CCN2C(=S)NCCOC)cc1 (configuration not stated)	11	-3	-3	32	-7	-12
CCOC(=O)Nc1nc(-c2ccccc2)c(C(=O)c2ccc(Cl)cc2)s1	-11	-3	-11	59*	-17	-16
O=C(CSc1ccccn1)Nc1cccc(NC(=O)CSc2ccccn2)n1	-8	-28	-2	1	4	-6
C/C(=N\OCC(=O)NC(C)C)c1cccs1	0	-1	-7	-10	-16	-5
CCCOCCc1nnc(N)s1	-7	5	1	.	-2	1
COc1ccc(NC(=O)c2ccc(COc3ccc(C)cc3)o2)cc1	-19	0	-6	10	10	-2
SMILES	EBV gp42 block	eIF4E 4G PPI	RBBP9 inh	WT yeast gro inh	14-3-3 Bad inh	p47phox inh
Cn1cc(/C=C2\SC(=S)N(NC(=O)c3ccccc3)C2=O)c2ccccc21	89*	-2	-4	0	2	0
Cc1ccccc1NC(=O)CSc1ccncc1	-5	1	-17	.	-1	-14
COc1cccc(/C(=N/O)C2CC2c2ccc(Cl)cc2)c1 (configuration not stated)	4	-2	-3	51	-12	-5
Cc1oc(-c2ccc(Cl)cc2)nc1CN1CCC(C(=O)N2CCc3ccccc3C2)CC1	-9	-2	-8	33	8	45*
Cc1ccc(NC(=O)/C=N/OCC(=O)NCc2ccccc2Cl)cc1	-20	-6	-13	.	1	-8
N#C/C(=C\c1ccccn1)c1nc2ccccc2s1	-23	1	6	59*	-5	-9
CSc1cccc(NC(=O)CCc2ccccc2)c1	-10	1	-8	22	-5	-6
Cc1ccc(N(Cc2ccc(C(=O)NN=C3CCN(C)CC3)cc2)S(C)(=O)=O)cc1C	-20	-1	-10	2	-14	-7
CC(CCc1ccccc1)NC(=O)CN1CCN(c2ccc(O)cc2)CC1 (configuration not stated)	-17	5	1	-11	1	-2
O=C1NN(c2ccc(Cl)cc2)C(=O)/C1=C\c1ccc(-c2cccc(C(=O)O)c2)o1	18	32*	-5	-5	64	-21
Cc1cccc(OCCSc2nc(N)cc(N)n2)c1	-4	-4	-3	.	-2	-8
COCC(C)NC(=O)COc1ccc(Cl)cc1Cl (configuration not stated)	-32	-4	-5	-6	1	-7
Cc1ccc(C(=O)ONc2ccc(N=NC(=O)c3ccccc3O)cc2)cc1	93*	-47	-4	38	26	11
O=c1c2cc(Br)cc(Br)c2oc2nc3n(c(=O)c12)CCCS3	-8	-3	-14	10	-11	-12
COc1cc(C2Oc3ccccc3C=C2[N+](=O)[O-])cc(OC)c1OC (configuration not stated)	-26	-3	1	.	2	-6
CCCCN(CCCC)C(=S)NC(=O)c1ccccc1Cl	-12	6	1	64*	-7	1
O=C(/C=N/O)Nc1ccc(F)cc1	-12	53*	-5	-6	17	-13
Cc1ccc(-n2cc(C(=O)c3ccc(N4CCN(C)CC4)cc3)nn2)cc1Cl	-14	4	0	27	17	-5
Cc1ccc2nc(-c3cccc(Br)c3)cc(C(=O)NC3=NCCS3)c2c1	-12	1	-19	32	5	-16
COC(=O)c1cc2c(C)cc3ccc(C)cn3c-2c1C(=O)OC	88*	-11	-2	-8	-15	-5

Screening data (PubChem)
